This note sets out measurements from ChEMBL document CHEMBL1800057, “Discovery of dual inducible/neuronal nitric oxide synthase (iNOS/nNOS) inhibitor development candidate 4-((2-cyclobutyl-1H-imidazo[4,5-b]pyrazin-1-yl)methyl)-7,8-difluoroquinolin-2(1H)-one (KD7332) part 2: identification of a novel, potent, and selective series of benzimidazole-quinolinone …” (J Med Chem, 2010).

Data set [1] is described as follows: Plasma clearance in rhesus monkey at 3 mg/kg, iv and 10 mg/kg, po. It counts as ADME, organism-based, Macaca mulatta. Summed up: (§1)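 Rhesus pharmacokinetics: 3 mg/kg iv and 10 mg/kg po, HCl salt. Clp, t1/2, Vdss, Cmax, AUC, oral t1/2 and %F reported.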
Data set [2] is described as follows: Half life in rhesus monkey at 3 mg/kg, iv and 10 mg/kg, po. The following applies: in vivo. It counts as ADME, organism-based, Macaca mulatta. Summed up: as §1
Data set [3] can be described thus: Volume of distribution at steady state in rhesus monkey at 3 mg/kg, iv and 10 mg/kg, po. It counts as ADME, organism-based, Macaca mulatta. The conditions noted are these: in vivo, read-out: Vdss. Summed up:
as §1

The nature of data set [4]: Cmax in rhesus monkey at 3 mg/kg, iv and 10 mg/kg, po. The following applies: in vivo. It counts as ADME, organism-based, Macaca mulatta. The method in brief: as §1
Data set [5] is described as follows: AUC in rhesus monkey at 3 mg/kg, iv and 10 mg/kg, po. It counts as ADME, organism-based, Macaca mulatta. The conditions noted are these: plasma. The method in brief: as §1
The nature of data set [6]: Half life in rhesus monkey at 10 mg/kg, po. It counts as ADME, organism-based, Macaca mulatta. The following applies: in vivo. Further details: dose 10 mg/kg, route oral.
Data set [7] is described as follows: Bioavailability in rhesus monkey at 3 mg/kg, iv and 10 mg/kg, po. It counts as ADME, organism-based, Macaca mulatta. The conditions noted are these: in vivo. The method in brief: as §1
Data set [8] relates to Mus musculus. The experiment in a line: Antiallodynic activity against von Frey hair mechanically stimulated neuropathic pain in mouse Chung model of neuropathic pain assessed as attenuation of tactile allodynia at 30 mg/kg, po bid for 4 days. It counts as functional, organism-based. Further details: dose 30 mg/kg. Summed up:
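Spinal nerve ligation in mice under isoflurane (5% induction, 2-3% maintenance). Von Frey filaments pressed on the paw for up to 10 s. 50% withdrawal threshold derived by Dixon's up-down method. Only mice with baseline thresholds of ~0.2-0.3 g between 5 and 10 days post-surgery were included. Dosing was oral.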

Data set [9] is described as follows: Plasma clearance in mouse at 3 mg/kg, iv and 10 mg/kg, po. It counts as ADME, organism-based.
Data set [10] is described as follows: Volume of distribution at steady state in mouse at 3 mg/kg, iv and 10 mg/kg, po. It counts as ADME, organism-based. The following applies: in vivo, read-out: Vdss.
Data set [11] is described as follows: Cmax in mouse at 3 mg/kg, iv and 10 mg/kg, po. It counts as ADME, organism-based. The conditions noted are these: in vivo.
The nature of data set [12]: AUC in mouse at 3 mg/kg, iv and 10 mg/kg, po. It counts as ADME, organism-based. The following applies: plasma.
Data set [13] in a line: Half life in mouse at 10 mg/kg, po. It counts as ADME, organism-based. Set-up: dose 10 mg/kg, route oral. The conditions noted are these: in vivo.
Data set [14] in a line: Oral bioavailability in mouse at 10 mg/kg. The following applies: in vivo. It counts as ADME, organism-based.
The target of data set [15] is Nitric oxide synthase, inducible (Homo sapiens, UniProt P35228). Nature of the data set: Inhibition of human iNOS expressed in HEK293 cells assessed as inhibition of nitric oxide production after 18 hrs using 2,3-diaminonaphthalene by fluorescence assay. It counts as cell-based. Summed up:
(§2)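 HEK293 cells grown to ~70% confluence in DMEM/10% FBS with pen/strep, transiently transfected with 10 μg human or murine iNOS plasmid plus Fugene 6 for 4 h at 37 °C, 10% CO2. Cells replated at 5e5 cells/mL and dosed with compound at once; 1400W (100 μM final) as positive control. After 18 h, DAN (10 μg/mL final) in HCl (0.1 N final) added for 20 min at room temperature. Fluorescence read after NaOH (0.12 N final).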

The target in a further data set is Nitric oxide synthase 1 (Homo sapiens, UniProt P29475). Nature of the data set: Inhibition of human nNOS expressed in HEK293 cells assessed as inhibition ionomycin induced nitric oxide production incubated for 24 hrs measured after 18 hrs of ionomycin challenge using 2,3-diaminonaphthalene by fluorescence assay. It counts as cell-based. The method in brief: (§3)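 HEK293 cells transfected for 4 h at 37 °C with human nNOS (10 μg) or human eNOS (15 μg) plasmid (Fugene 6, 3:1). Cells replated at 5e5 cells/mL and dosed with compound at once; SEITU (100 μM final) as positive control. After 24 h, cells activated with A23187 (83 nM final) for eNOS or ionomycin (30 μM final) for nNOS. NO read 18 h later as nitrite-DAN fluorescence.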
Nitric oxide synthase 1, sequence (P29475 whole entry): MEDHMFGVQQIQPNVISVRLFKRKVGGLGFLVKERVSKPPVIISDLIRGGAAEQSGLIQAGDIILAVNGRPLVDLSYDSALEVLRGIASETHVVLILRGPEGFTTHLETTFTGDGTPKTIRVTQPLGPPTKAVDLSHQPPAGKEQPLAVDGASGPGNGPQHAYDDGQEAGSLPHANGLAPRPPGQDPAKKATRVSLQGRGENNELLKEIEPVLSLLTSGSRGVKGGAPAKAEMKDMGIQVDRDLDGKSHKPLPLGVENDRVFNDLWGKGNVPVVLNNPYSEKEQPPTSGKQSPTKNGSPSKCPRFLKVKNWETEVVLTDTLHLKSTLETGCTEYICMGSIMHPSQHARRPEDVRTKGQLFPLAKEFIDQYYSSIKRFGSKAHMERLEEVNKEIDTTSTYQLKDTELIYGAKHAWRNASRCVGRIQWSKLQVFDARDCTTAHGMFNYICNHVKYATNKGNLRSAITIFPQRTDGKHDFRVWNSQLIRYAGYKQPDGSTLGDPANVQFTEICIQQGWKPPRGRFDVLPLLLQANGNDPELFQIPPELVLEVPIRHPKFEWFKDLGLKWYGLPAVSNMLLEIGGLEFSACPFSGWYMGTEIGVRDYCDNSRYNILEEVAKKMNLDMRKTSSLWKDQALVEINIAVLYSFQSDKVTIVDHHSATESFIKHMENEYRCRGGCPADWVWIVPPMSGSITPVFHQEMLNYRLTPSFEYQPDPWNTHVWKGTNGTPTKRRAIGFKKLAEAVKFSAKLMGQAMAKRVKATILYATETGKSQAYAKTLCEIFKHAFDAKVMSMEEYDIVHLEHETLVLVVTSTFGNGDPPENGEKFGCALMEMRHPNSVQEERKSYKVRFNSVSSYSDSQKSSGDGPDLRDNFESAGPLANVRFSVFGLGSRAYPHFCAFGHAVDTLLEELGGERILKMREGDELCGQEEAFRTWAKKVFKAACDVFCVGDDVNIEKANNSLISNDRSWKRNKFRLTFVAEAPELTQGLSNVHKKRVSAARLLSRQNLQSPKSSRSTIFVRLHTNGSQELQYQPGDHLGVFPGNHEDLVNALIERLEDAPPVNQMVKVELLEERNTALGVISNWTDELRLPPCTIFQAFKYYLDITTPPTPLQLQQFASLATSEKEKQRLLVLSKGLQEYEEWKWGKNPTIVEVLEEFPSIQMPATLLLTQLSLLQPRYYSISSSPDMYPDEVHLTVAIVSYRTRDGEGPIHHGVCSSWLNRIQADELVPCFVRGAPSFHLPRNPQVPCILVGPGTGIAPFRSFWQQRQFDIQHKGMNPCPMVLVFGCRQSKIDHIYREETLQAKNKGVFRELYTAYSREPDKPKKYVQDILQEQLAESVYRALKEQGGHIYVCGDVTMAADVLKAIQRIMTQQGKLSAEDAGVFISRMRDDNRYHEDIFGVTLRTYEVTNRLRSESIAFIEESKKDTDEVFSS

A further data set has as its target T1, Nitric oxide synthase 3 (Homo sapiens, UniProt P29474).
T1 sequence (P29474 whole entry): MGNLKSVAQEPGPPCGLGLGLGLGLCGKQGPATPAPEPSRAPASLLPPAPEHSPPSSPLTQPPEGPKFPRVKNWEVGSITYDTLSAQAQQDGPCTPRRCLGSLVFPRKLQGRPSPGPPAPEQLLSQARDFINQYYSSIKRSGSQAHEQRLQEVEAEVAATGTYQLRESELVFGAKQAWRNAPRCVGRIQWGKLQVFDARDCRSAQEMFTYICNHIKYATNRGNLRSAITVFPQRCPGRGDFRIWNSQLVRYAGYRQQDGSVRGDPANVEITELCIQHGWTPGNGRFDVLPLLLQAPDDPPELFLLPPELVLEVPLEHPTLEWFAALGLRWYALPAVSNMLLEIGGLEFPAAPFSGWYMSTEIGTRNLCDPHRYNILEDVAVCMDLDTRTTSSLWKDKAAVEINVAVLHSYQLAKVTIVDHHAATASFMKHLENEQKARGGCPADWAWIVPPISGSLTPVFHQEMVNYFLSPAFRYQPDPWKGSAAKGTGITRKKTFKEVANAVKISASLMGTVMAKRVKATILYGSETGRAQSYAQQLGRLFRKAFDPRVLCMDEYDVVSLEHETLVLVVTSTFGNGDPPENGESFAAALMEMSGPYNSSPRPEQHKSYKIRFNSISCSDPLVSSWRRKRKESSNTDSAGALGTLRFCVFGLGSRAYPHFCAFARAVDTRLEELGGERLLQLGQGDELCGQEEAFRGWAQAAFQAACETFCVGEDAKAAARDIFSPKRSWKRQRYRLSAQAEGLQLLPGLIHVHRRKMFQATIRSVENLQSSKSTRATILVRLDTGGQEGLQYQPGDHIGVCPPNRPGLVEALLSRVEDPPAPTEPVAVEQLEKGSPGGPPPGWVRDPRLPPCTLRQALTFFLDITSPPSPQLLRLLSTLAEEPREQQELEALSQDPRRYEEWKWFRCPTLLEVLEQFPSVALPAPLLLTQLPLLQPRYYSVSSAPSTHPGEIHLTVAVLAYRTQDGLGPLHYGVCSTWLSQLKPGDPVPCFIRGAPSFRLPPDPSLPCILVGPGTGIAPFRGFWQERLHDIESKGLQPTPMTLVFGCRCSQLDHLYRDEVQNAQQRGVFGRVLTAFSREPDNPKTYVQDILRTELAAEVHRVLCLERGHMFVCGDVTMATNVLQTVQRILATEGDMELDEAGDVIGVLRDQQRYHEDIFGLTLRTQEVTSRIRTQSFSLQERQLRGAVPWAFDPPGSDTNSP
The experiment in a line: Inhibition of human eNOS expressed in HEK293 cells assessed as inhibition A23187 induced nitric oxide production incubated for 24 hrs measured after 18 hrs of […] challenge using 2,3-diaminonaphthalene by fluorescence assay. It counts as cell-based. Summed up: as §3

Another data set has as its system Liver. The experiment in a line: Half life in mouse liver microsomes assessed as formation of oxidation product and glucuronide conjugate. It counts as ADME, Microsome. The method in brief: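 Mouse liver microsomes run under combined phase I oxidation and phase II glucuronide conjugation; half-life reported in minutes.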
(In general: Microsomes from liver hold many membrane-bound enzymes, among them those of drug oxidation.)

For data set [16], the species on record is Homo sapiens. Nature of the data set: Ratio of IC50 for human eNOS to EC50 for human iNOS.
The species entered for data set [17] is Homo sapiens. Nature of the data set: Ratio of IC50 for human nNOS to EC50 for human iNOS.
The target of data set [18] is T2, Nitric oxide synthase, inducible (Mus musculus, UniProt P29477).
T2 sequence (P29477 whole entry): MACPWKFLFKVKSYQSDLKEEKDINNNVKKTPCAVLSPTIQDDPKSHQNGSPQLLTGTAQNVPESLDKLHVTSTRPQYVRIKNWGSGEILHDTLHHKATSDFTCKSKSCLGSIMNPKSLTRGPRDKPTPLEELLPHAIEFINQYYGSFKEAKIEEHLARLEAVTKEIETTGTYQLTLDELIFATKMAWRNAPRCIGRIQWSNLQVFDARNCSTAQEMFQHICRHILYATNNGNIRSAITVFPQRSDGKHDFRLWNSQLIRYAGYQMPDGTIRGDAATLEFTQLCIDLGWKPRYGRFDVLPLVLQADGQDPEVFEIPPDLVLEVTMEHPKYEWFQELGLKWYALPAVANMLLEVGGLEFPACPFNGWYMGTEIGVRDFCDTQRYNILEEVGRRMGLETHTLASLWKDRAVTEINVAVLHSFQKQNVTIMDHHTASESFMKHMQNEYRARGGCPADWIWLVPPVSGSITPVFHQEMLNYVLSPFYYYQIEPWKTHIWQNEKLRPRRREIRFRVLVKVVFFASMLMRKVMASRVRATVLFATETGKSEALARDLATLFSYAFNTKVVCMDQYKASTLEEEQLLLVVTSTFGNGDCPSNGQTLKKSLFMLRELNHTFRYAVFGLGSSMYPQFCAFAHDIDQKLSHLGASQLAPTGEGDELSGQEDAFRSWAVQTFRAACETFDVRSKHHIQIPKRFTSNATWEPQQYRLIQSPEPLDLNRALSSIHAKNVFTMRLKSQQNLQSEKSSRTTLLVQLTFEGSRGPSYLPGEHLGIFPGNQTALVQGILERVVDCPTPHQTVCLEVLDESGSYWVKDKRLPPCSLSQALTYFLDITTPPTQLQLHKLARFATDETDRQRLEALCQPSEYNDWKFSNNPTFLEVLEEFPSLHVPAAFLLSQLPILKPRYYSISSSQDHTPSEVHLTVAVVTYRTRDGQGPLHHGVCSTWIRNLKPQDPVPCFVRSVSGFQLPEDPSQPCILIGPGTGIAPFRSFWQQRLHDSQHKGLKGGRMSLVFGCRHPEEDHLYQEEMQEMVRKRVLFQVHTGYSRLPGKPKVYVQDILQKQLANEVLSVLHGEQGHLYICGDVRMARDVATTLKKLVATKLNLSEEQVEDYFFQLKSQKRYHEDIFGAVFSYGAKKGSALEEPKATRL
The experiment in a line: Inhibition of mouse iNOS expressed in HEK293 cells assessed as inhibition of nitric oxide production after 18 hrs using 2,3-diaminonaphthalene by fluorescence assay. It counts as cell-based. The method in brief:
as §2

The subject of data set [19] is Mus musculus. The experiment in a line: Inhibition of LPS-induced iNOS activation in BALB/c mouse assessed as plasma nitrate levels administered via oral gavage before LPS challenge measured after 6 to 8 hrs using 2,3-diaminonaphthalene by fluorescence assay. It counts as functional. The method in brief: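 Male BALB/c mice dosed by oral gavage (90% PEG/5% Tween 80/5% PVP + 0.5% w/v CMC) immediately before LPS (10 mg/kg ip in 0.9% NaCl). Mice killed at 6 h. EDTA plasma analysed for nitrate and drug levels; nitrite measured by DAN fluorescence.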

A short description of data set [20]: Half life in mouse at 3 mg/kg, iv and 10 mg/kg, po. The conditions noted are these: in vivo.

Calls of active or inactive are those of the source.

Nitric oxide synthase, inducible (Homo sapiens, UniProt P35228), sequence (P35228 whole entry): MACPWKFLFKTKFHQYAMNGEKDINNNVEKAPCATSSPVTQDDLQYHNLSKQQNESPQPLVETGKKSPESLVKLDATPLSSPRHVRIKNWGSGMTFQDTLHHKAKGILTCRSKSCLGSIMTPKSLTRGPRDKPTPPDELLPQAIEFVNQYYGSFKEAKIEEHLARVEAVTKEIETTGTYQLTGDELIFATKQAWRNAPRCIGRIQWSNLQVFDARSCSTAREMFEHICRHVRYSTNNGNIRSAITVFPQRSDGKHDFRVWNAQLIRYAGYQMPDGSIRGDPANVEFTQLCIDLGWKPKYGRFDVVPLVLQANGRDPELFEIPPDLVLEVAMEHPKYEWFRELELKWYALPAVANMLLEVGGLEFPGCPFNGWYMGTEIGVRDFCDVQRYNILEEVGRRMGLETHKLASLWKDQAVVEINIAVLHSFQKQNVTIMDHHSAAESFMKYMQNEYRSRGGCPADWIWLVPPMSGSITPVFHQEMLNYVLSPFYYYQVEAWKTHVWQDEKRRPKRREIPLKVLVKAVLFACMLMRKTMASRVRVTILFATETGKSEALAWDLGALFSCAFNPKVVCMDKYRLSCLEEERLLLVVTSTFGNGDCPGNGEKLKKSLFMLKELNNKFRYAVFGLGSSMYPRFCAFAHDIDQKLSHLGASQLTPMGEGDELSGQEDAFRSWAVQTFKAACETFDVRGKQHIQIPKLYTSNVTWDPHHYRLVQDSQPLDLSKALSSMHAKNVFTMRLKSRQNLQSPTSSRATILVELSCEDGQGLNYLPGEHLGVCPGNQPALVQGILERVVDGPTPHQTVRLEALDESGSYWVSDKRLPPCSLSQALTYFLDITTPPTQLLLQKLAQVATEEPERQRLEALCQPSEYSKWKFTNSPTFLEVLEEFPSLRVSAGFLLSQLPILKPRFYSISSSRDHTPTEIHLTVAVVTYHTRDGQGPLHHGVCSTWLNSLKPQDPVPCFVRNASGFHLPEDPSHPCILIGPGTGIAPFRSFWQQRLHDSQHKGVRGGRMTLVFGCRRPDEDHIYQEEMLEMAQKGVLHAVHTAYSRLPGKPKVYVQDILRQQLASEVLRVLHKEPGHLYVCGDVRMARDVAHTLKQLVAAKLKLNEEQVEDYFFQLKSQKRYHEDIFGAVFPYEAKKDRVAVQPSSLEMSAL

For the compound `Cl.O=c1cc(Cn2c(C3CCC3)nc3nccnc32)c2ccc(F)c(F)c2[nH]1`, the clearance in data set [1] came to 6 mL/min/kg. In addition, the half-life (in general, the time in which the quantity being followed falls by half) in [2] is 13 h; in [6], 9 h. The Vd in [3] worked out at 3 L/kg. Besides, in data set [4], the highest level (Cmax) was 3300 ng/mL. In [5], the AUC (commonly concentration integrated over time) stood at 18000 ng·h/mL. Also, the bioavailability (in general, the share of a dose that reaches the circulation, judged against a reference dose that is usually intravenous) in data set [7] came out at 63%.
Consider `CC(C)Cc1nc2nccnc2n1Cc1cc(=O)[nH]c2c(F)c(F)ccc12.Cl`, for which, in data set [1], the clearance came to 18 mL/min/kg. The half-life was 21 h in data set [2] and 15 h in data set [6]. For the same compound, the Vd in data set [3] turned out to be 19 L/kg. For the same compound, the Cmax (usually the maximum level reached in the sampled fluid or tissue) in data set [4] turned out to be 210 ng/mL. Further, the AUC in [5] is 3200 ng·h/mL. The compound also showed a bioavailability in data set [7] of 59%.
Take `CN1CC[C@]23c4c5ccc(O)c4O[C@H]2[C@@H](O)C=C[C@H]3[C@H]1C5`: in the data set on Mus musculus [8], the outcome was Active.
In turn, `CC(C)c1nc2ccccc2n1Cc1cc(=O)[nH]c2c(F)c(F)ccc12` registered a clearance in data set [9] of 5.9 mL/min/kg. The Vd in [10] was 0.7 L/kg. In [11], this compound came in with a Cmax of 14000 ng/mL. This compound also came in with an AUC in data set [12] of 19300 ng·h/mL. Further, the half-life was 2.6 h in [13] and 2.1 h in [20]. The bioavailability in data set [14] worked out at 58%. Moreover, the EC50 (in general, the concentration that produces a half-maximal response) came out at 800 nM in data set [15], 650 nM at Nitric oxide synthase 1, 11300 nM on Nitric oxide synthase 3 and 4400 nM in data set [18]. The t1/2 in the data set with Liver is above 2 h. Also, the Ratio EC50 amounted to 14 in the data set filed under Homo sapiens [16] and 0.8 in the data set filed under Homo sapiens [17]. Moreover, in the data set on Mus musculus [19], the ED50 – broadly, the midpoint of the dose-response relation – was 6 mg/kg.
